Measurements: ChEMBL document CHEMBL3120089, “Indoloditerpenes from a marine-derived fungal strain of Dichotomomyces cejpii with antagonistic activity at GPR18 and cannabinoid receptors” (J Nat Prod, 2014)
Activity calls are given as the source filed them. The calls are words filed in the database; no cut-off is given here.

Tests used:
Cannabinoid receptor 2 [1] = target: T1, Cannabinoid receptor 2 (Homo sapiens, UniProt P34972); assay: Displacement of [3H]-CP55940 from human CB2 receptor expressed in CHO cells; assay type: cell-based
T1 sequence (P34972 whole entry): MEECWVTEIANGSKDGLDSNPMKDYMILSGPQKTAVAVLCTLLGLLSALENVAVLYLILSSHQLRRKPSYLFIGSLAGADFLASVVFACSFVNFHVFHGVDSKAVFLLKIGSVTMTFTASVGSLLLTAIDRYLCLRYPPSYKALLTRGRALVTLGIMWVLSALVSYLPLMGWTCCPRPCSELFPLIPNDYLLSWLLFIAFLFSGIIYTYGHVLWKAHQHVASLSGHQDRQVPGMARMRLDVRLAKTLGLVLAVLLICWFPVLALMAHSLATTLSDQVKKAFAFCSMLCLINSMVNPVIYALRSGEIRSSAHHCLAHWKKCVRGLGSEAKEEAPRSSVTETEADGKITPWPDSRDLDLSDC
Summary of the method: (§1)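 Competition binding against agonist radioligand [3H]CP55,940 at CB1 or CB2 receptors. Compound stocks in DMSO, final DMSO 2.5%. Ki from concentration–inhibition curves; three independent experiments in duplicate.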

[2] = target: T2, N-arachidonyl glycine receptor (Homo sapiens, UniProt Q14330); assay: Inverse agonist activity at human GPR18 expressed in CHO cells assessed as inhibition of 7.5 uM THC-mediated beta-arrestin recruitment after 90 mins by beta-galactosidase reporter gene assay; assay type: cell-based
T2 sequence (Q14330 whole entry): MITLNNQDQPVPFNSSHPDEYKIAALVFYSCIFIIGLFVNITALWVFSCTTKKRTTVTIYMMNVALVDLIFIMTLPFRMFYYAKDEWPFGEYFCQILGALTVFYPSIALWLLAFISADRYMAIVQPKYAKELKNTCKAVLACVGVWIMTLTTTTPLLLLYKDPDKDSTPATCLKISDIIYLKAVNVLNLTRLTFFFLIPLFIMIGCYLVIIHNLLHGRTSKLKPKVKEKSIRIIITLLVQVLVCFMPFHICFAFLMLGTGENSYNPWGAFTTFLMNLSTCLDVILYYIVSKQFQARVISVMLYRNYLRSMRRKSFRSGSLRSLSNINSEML

[3] = target: T3, G-protein coupled receptor 55 (Homo sapiens, UniProt Q9Y2T6); assay: Antagonist activity at human GPR55 expressed in CHO cells assessed as inhibition of LPI-mediated beta-arrestin recruitment after 90 mins by beta-galactosidase reporter gene assay; assay type: cell-based
T3 sequence (Q9Y2T6 whole entry): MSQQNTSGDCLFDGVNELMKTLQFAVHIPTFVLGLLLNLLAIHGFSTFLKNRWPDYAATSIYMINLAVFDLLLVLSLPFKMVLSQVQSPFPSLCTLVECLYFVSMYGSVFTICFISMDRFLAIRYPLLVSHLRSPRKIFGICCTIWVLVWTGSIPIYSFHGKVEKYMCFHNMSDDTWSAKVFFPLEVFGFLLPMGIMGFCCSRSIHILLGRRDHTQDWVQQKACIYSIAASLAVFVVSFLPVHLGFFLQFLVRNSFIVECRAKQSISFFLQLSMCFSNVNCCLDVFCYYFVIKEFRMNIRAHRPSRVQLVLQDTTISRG
Summary of the method: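 CHO cells stably expressing GPR55; PathHunter β-galactosidase complementation. 20,000 cells/well seeded in Opti-MEM with 2% FCS and selection antibiotics, 24 h at 37 °C. Compounds added in PBS with 10% DMSO and 0.1% BSA, 90 min at 37 °C, against a constant 1 μM LPI. Galacton-Star/Emerald-II lysis reagent for 60 min at rt, then luminescence read. IC50 from three independent experiments in duplicate.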

Cannabinoid receptor 1 = Cannabinoid receptor 1 (Homo sapiens, UniProt P21554); assay: Displacement of [3H]-CP55940 from human CB1 receptor expressed in CHO cells; assay type: cell-based; conditions: for inhibition: concentration not given here; summary of the method: as §1
Chain of Cannabinoid receptor 1 (P21554 whole entry): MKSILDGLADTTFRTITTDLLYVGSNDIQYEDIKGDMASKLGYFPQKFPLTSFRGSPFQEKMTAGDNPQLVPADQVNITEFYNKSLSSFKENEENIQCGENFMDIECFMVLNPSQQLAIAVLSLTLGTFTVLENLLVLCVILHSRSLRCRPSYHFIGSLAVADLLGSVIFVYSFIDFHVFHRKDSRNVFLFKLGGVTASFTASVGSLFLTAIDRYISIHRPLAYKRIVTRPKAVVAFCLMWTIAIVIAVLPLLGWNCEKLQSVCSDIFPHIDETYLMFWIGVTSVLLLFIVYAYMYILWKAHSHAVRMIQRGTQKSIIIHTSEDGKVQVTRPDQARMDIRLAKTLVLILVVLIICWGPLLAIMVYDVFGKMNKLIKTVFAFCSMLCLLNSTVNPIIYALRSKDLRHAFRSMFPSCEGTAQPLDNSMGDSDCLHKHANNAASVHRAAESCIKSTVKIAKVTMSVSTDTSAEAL

[4] = target: T3, G-protein coupled receptor 55; assay: Antagonist activity at human GPR55 expressed in CHO cells assessed as inhibition of LPI-mediated beta-arrestin recruitment at 10 uM after 90 mins by beta-galactosidase reporter gene assay relative to control; assay type: cell-based
Summary of the method: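 PathHunter β-galactosidase β-arrestin assay in CHO cells stably expressing GPR55. Cells incubated 24 h at 37 °C before use. Screening at 10 μM compound against 1 μM LPI, 90 min at 37 °C. Chemiluminescent Galacton-Star detection for 60 min at rt. Result given as % inhibition; three independent experiments in duplicate.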

[5] = target: T2, N-arachidonyl glycine receptor; assay: Antagonist activity at human GPR18 expressed in CHO cells assessed as inhibition of […] uM THC-mediated beta-arrestin recruitment after 90 mins by beta-galactosidase reporter gene assay; assay type: cell-based
[6] = Solubility of the compound in water; assay type: physicochemical; conditions: buffer
Cannabinoid receptor 2 [7] = target: T1, Cannabinoid receptor 2; assay: Antagonist activity at human CB2 receptor expressed in CHO cells assessed as inhibition of forskolin-induced cAMP accumulation incubated for 5 mins followed by forskolin challenge measured after 15 mins by liquid scintillation counting analysis in presence of [3H]cAMP; assay type: functional, cell-based
Summary of the method: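 CHO cells stably expressing human CB2; adenylate cyclase inhibition measured as intracellular cAMP, quantified by a cAMP competition binding assay; three independent experiments in duplicate.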

L6 = assay: Cytotoxicity against rat L6 cells assessed as growth inhibition after 70 hrs by Alamar Blue assay; assay type: cell-based; conditions: L6, 70 h

SMILES	Ki (Cannabinoid receptor 2 [1]) [µM]	IC50 [2] [µM]	IC50 [3] [µM]	Ki (Cannabinoid receptor 1) [µM]	inhibition [4] [%]	IC50 [5] [µM]	inhibition (Cannabinoid receptor 1) [%]	solubility [6]	inhibition (Cannabinoid receptor 2 [7])	IC50 (L6) [µM]	inhibition (Cannabinoid receptor 2 [1]; concentration not given here) [%]
CC(C)=C[C@H]1C[C@]2(C)[C@H](CC[C@@]3(C)[C@H]2CC[C@H]2Cc4c([nH]c5ccccc45)[C@@]23C)O1	4.76	9.91	> 10	4.4	0						
CC(C)=CCC[C@]1(C)[C@@H](O[C@@H]2O[C@H](CO)[C@@H](O)[C@H](O)[C@@H]2O)CC[C@@]2(C)[C@H]1CC[C@H]1Cc3c([nH]c4ccccc34)[C@@]12C	10.6		> 10	10.6	13	> 10	30	soluble	Active	58	
CC(C)=CCC[C@]1(C)[C@@H](O)CC[C@@]2(C)[C@H]1CC[C@H]1Cc3c([nH]c4ccccc34)[C@@]12C [EMINDOLE SB]	2.24		> 10	7.05	12	> 10					
COC(C)(C)/C=C/C[C@]1(C)[C@@H](O)CC[C@@]2(C)[C@H]1CC[C@H]1Cc3c([nH]c4ccccc34)[C@@]12C	> 10	13.4	> 10	> 10	31		39				33
